Source: ChEMBL document CHEMBL3351225, “Design, synthesis, and structure-activity and structure-pharmacokinetic relationship studies of novel [6,6,5] tricyclic fused oxazolidinones leading to the discovery of a potent, selective, and orally bioavailable FXa inhibitor” (J Med Chem, 2014)

Assays:
[1] = biological target: Prothrombin (Homo sapiens, UniProt P00734); experiment: Inhibition of human factor 2a using L-pyro-Glu-Pro-ArgpNA, S-2366 chromogenic substrate
Procedure, shortened: (§1)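 Human enzyme and inhibitor were premixed and preincubated, then the chromogenic substrate was added. Substrate levels: 300 μM S-2765 (FXa, trypsin); 200 μM S-2366 (FIIa); 2 mM S-2366 (FVIIa, FXIa). pNA release was monitored continuously at 405 nm for 20 min at 37 °C. IC50 was obtained by nonlinear regression.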

[2] = biological target: Coagulation factor X (Homo sapiens, UniProt P00742); experiment: Inhibition of human factor 10a using N-Z-D-Arg-Gly-Arg-pNA, S-2765 chromogenic substrate
[3] = biological target: T1, Coagulation factor VII (Homo sapiens, UniProt P08709); experiment: Inhibition of human factor 7a using S-2366 chromogenic substrate; procedure, shortened: as §1
T1 sequence (P08709 whole entry): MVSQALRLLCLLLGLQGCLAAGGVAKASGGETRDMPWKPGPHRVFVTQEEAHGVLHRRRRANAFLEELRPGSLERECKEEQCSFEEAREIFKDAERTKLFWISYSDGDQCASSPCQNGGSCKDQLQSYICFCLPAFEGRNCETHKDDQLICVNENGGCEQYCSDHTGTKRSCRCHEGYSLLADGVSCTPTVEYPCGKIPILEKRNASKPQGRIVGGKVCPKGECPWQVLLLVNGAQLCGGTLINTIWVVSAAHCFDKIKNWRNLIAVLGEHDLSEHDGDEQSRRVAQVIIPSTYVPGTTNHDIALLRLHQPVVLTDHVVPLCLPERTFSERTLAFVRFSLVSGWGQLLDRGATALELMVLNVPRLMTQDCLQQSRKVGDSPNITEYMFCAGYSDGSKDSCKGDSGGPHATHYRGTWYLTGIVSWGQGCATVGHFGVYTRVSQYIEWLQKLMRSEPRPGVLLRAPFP

[4] = biological target: Coagulation factor IX (Homo sapiens, UniProt P00740); experiment: Inhibition of human factor 9a using CH3SO2-(D)CHG Gly-Arg-pNA, Biophen-CS51 chromogenic substrate
[5] = biological target: Trypsin (Homo sapiens, UniProt P07477+P07478+P35030); experiment: Inhibition of human trypsin using N-Z-D-Arg-Gly-Arg-pNA, S-2765 chromogenic substrate; format: protein assay; procedure, shortened: as §1
[6] = biological target: Coagulation factor XI (Homo sapiens, UniProt P03951); experiment: Inhibition of human factor 11a using S-2366 chromogenic substrate; procedure, shortened: as §1
[7] = system: Plasma; experiment: Anticoagulant activity in citrated rabbit plasma assessed as drug concentration required to double plasma clotting time preincubated for 10 mins at 37 degC by coagulometry; format: functional, Oryctolagus cuniculus
Procedure, shortened: (§2)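 Test compound or DMSO added to citrated rabbit plasma (3.8% sodium citrate, 10:90 v/v) and preincubated 10 min at 37 °C. PT and aPTT clotting times measured on a coagulometer with commercial kits. Activity expressed as the concentration needed to double plasma clotting time (CT2, μM).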

[8] = system: Plasma; experiment: Anticoagulant activity in citrated rabbit plasma assessed as activated partial thromboplastin time preincubated for 10 mins at 37 degC by coagulometry; format: functional, Oryctolagus cuniculus; procedure, shortened: as §2
[9] = Cmax in Sprague-Dawley rat at 10 mg/kg, po; format: ADME, organism-based; design: dose 10 mg/kg, route oral; settings: in vivo
Procedure, shortened: (§3)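 Male Sprague-Dawley rats, 200−220 g, four per group. Vehicle was 5% DMSO + 5% Tween-80 in 90% saline. The reference drug was given in 10% DMSO + 10% Tween-80 + 80% PEG400 (40% solution in saline). Serial retrobulbar vein samples were quantified by LC-MS. Parameters came from noncompartmental analysis of mean plasma concentrations.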

[10] = Tmax in Sprague-Dawley rat at 10 mg/kg, po; format: ADME, organism-based; design: dose 10 mg/kg, route oral; settings: in vivo; procedure, shortened: as §3
[11] = Elimination half life in Sprague-Dawley rat at 10 mg/kg, po; format: ADME, organism-based; design: dose 10 mg/kg, route oral; settings: in vivo, read-out: beta t1/2 (converted); procedure, shortened: as §3
[12] = Elimination half life in Sprague-Dawley rat at 3 mg/kg, iv; format: ADME, organism-based; design: dose 3 mg/kg, route intravenous; settings: in vivo, read-out: beta t1/2 (converted); procedure, shortened: as §3
[13] = AUC (0 to infinity) in Sprague-Dawley rat at 10 mg/kg, po; format: ADME, organism-based; design: time infinity, dose 10 mg/kg, route oral; settings: plasma; procedure, shortened: as §3
[14] = AUC (0 to infinity) in Sprague-Dawley rat at 3 mg/kg, iv; format: ADME, organism-based; design: time infinity, dose 3 mg/kg, route intravenous; settings: plasma; procedure, shortened: as §3
[15] = Plasma clearance in Sprague-Dawley rat at 3 mg/kg, iv; format: ADME, organism-based; design: dose 3 mg/kg, route intravenous; procedure, shortened: as §3
[16] = Volume of distribution at steady state in Sprague-Dawley rat at 3 mg/kg, iv; format: ADME, organism-based; design: dose 3 mg/kg, route intravenous; settings: in vivo, read-out: Vdss; procedure, shortened: as §3
[17] = Oral bioavailability in Sprague-Dawley rat at 10 mg/kg; format: ADME, organism-based; settings: in vivo; procedure, shortened: as §3
[18] = Cmax in Sprague-Dawley rat at 3 mg/kg, po; format: ADME, organism-based; design: dose 3 mg/kg, route oral; settings: in vivo
[19] = Tmax in Sprague-Dawley rat at 3 mg/kg, po; format: ADME, organism-based; design: dose 3 mg/kg, route oral; settings: in vivo
[20] = Elimination half life in Sprague-Dawley rat at 3 mg/kg, po; format: ADME, organism-based; design: dose 3 mg/kg, route oral; settings: in vivo, read-out: beta t1/2 (converted)
[21] = AUC (0 to infinity) in Sprague-Dawley rat at 3 mg/kg, po; format: ADME, organism-based; design: time infinity, dose 3 mg/kg, route oral; settings: plasma
[22] = Oral bioavailability in Sprague-Dawley rat at 3 mg/kg; format: ADME, organism-based; settings: in vivo
[23] = Cmax in Beagle dog at 1 mg/kg, po; format: ADME, organism-based, Canis lupus familiaris; design: dose 1 mg/kg, route oral; settings: in vivo
Procedure, shortened: (§4)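 Male dogs, three per group. Dosed orally at 1 mg/kg or by intravenous infusion at 0.5 mg/kg. Vehicle was 5% DMSO + 5% Tween-80 in 90% saline, or 10% DMSO + 10% Tween-80 + 80% PEG400 for the reference drug. Foreleg blood samples were quantified by LC-MS. Parameters came from noncompartmental analysis of mean plasma concentrations.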

[24] = Tmax in Beagle dog at 1 mg/kg, po; format: ADME, organism-based, Canis lupus familiaris; design: dose 1 mg/kg, route oral; settings: in vivo; procedure, shortened: as §4
[25] = Elimination half life in Beagle dog at 1 mg/kg, po; format: ADME, organism-based, Canis lupus familiaris; design: dose 1 mg/kg, route oral; settings: in vivo; procedure, shortened: as §4
[26] = Elimination half life in Beagle dog at 0.5 mg/kg, iv; format: ADME, organism-based, Canis lupus familiaris; design: dose 0.5 mg/kg, route intravenous; settings: in vivo; procedure, shortened: as §4
[27] = AUC (0 to infinity) in Beagle dog at 1 mg/kg, po; format: ADME, organism-based, Canis lupus familiaris; design: time infinity, dose 1 mg/kg, route oral; settings: plasma; procedure, shortened: as §4
[28] = AUC (0 to infinity) in Beagle dog at 0.5 mg/kg, iv; format: ADME, organism-based, Canis lupus familiaris; design: time infinity, dose 0.5 mg/kg, route intravenous; settings: plasma; procedure, shortened: as §4
[29] = Plasma clearance in Beagle dog at 0.5 mg/kg, iv; format: ADME, organism-based, Canis lupus familiaris; design: dose 0.5 mg/kg, route intravenous; procedure, shortened: as §4
[30] = Volume of distribution at steady state in Beagle dog at 0.5 mg/kg, iv; format: ADME, organism-based, Canis lupus familiaris; design: dose 0.5 mg/kg, route intravenous; settings: in vivo, read-out: Vdss; procedure, shortened: as §4
[31] = Oral bioavailability in Beagle dog at 1 mg/kg; format: ADME, organism-based, Canis lupus familiaris; settings: in vivo; procedure, shortened: as §4
[32] = system: Rattus norvegicus; experiment: Antithrombotic activity in rat model of FeCl3-induced venous thrombosis assessed as reduction in thrombus formation dosed orally 60 mins before thrombus formation; settings: po
[33] = system: Rattus norvegicus; experiment: Antithrombotic activity in rat model of arteriovenous shunt-induced thrombosis assessed as reduction in thrombus formation dosed orally 60 mins before shunt opening; settings: po
[34] = system: Rattus norvegicus; experiment: Induction of tail bleeding in rat assessed as prolongation of bleeding time dosed orally 60 mins before surgery; format: organism-based; settings: in vivo, po, 1 h
Procedure, shortened: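 Anesthetized rats were dosed orally with compound suspended in 0.5% CMC-Na, or vehicle, 60 min before the tail was transected 4 mm from the tip. The tail was immersed vertically in saline at 37 °C. Bleeding time was taken as the point when flow ceased for >30 s, with a 30 min maximum.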

Coagulation factor IX, sequence (P00740 47-191 limits assumed): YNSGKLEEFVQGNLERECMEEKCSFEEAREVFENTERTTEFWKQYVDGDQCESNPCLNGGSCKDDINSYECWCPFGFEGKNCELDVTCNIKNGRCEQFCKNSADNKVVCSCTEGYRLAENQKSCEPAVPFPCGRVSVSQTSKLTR
Coagulation factor IX, sequence (P00740 227-461 limits assumed): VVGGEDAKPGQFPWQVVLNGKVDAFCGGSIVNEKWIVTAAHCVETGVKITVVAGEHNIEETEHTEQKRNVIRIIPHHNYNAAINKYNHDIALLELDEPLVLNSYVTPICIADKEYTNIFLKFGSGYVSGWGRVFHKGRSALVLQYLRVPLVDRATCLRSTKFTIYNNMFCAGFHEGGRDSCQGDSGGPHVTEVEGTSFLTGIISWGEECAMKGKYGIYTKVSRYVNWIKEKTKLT
Coagulation factor X, sequence (P00742 41-179 limits assumed): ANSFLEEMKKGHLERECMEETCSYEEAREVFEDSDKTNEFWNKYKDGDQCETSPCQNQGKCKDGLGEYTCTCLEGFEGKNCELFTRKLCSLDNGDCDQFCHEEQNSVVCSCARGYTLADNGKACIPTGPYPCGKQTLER
Coagulation factor X, sequence (P00742 235-488 limits assumed): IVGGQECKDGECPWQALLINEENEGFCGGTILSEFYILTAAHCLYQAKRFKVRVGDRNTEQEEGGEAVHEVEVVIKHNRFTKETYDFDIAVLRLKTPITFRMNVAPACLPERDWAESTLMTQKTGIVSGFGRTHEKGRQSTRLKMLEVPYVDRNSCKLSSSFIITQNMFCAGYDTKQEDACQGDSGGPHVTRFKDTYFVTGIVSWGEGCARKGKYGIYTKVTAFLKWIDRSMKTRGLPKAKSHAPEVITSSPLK
Coagulation factor XI, sequence (P03951 19-387 limits assumed): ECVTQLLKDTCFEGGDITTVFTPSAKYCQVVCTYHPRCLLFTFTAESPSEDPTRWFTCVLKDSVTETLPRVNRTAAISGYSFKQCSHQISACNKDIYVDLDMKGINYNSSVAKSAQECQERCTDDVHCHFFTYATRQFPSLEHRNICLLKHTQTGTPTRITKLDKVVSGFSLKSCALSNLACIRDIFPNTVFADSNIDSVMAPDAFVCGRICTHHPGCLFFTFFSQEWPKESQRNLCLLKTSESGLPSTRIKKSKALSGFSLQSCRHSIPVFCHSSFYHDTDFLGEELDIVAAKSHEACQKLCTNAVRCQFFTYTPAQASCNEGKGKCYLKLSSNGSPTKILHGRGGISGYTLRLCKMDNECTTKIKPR
Coagulation factor XI, sequence (P03951 388-625 limits assumed): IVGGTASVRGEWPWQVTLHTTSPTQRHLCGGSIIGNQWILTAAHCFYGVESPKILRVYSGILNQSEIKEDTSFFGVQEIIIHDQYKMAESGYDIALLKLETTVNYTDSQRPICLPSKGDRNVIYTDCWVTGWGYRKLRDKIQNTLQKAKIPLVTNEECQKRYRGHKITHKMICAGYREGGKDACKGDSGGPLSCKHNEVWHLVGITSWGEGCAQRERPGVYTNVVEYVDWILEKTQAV

| SMILES | IC50 [1] [µM] | IC50 [2] [µM] | IC50 [3] [µM] | IC50 [4] [µM] | IC50 [5] [µM] | IC50 [6] [µM] | Activity [7] [µM] | 2aPTT [8] [µM] | Cmax [9] [ng/mL] | Tmax [10] [h] | half-life [11] [h] | half-life [12] [h] | AUC(0-inf) [13] [ng·h/mL] | AUC(0-inf) [14] [ng·h/mL] | clearance [15] [mL/min/kg] | Vd [16] [L/kg] | bioavailability [17] [%] | further results |
| --- | --- | --- | --- | --- | --- | --- | --- | --- | --- | --- | --- | --- | --- | --- | --- | --- | --- | --- |
| O=C(NC[C@@H]1OC(=O)N2c3ccc(N4CCOCC4=O)cc3CC[C@@H]12)c1ccc(Cl)s1 | > 100 | 0.00471 | > 100 | > 100 | > 100 | > 100 | 0.37 | 0.33 | 3020 | 2.3 | 3.54 | 0.74 | 14200 | 20400 | 2.48 | 0.144 | 20.4 |  |
| O=C(NC[C@@H]1OC(=O)N2c3ccc(N4CCOCC4=O)cc3NC[C@@H]12)c1ccc(Cl)s1 | > 100 | 0.00506 | > 100 | > 100 | > 100 | > 100 | 0.48 | 0.43 | 565 | 0.44 | 1.52 | 0.86 | 1350 | 5700 | 9.22 | 0.199 | 6.8 |  |
| O=C(NC[C@H]1CN(c2ccc(N3CCOCC3=O)cc2)C(=O)O1)c1ccc(Cl)s1 [RIVAROXABAN] |  |  |  |  |  |  | 0.4 | 0.32 |  |  |  | 1.27 |  | 9980 | 5.05 | 0.19 |  | Cmax [18]: 850 ng/mL; Tmax [19]: 0.88 h; half-life [20]: 2.9 h; AUC(0-inf) [21]: 2260 ng·h/mL; bioavailability [22]: 21.3%; Cmax [23]: 333 ng/mL; Tmax [24]: 0.7 h; half-life [25]: 1.8 h; half-life [26]: 2.4 h; AUC(0-inf) [27]: 1000 ng·h/mL; AUC(0-inf) [28]: 916 ng·h/mL; clearance [29]: 10 mL/min/kg; Vd [30]: 2.8 L/kg; bioavailability [31]: 68%; ED50 [32]: 4.86 mg/kg; ED50 [33]: 3.72 mg/kg; Activity [34]: Dose-dependent effect |
